Published values of several laboratories.
Lines come from different studies, so protocols differ.
Target: Tyrosine-protein kinase Fer (FER, Homo sapiens, UniProt P16591)

Compound	assay	test system	setting	endpoint	result
Cc1ccc(NC(=O)c2ccc(CN3CCN(C)CC3)cc2)cc1Nc1nc(-c2cccnc2)cs1	cell-free assay	–	0.5 µM	remaining signal	97.6%
Cc1cc(NC(=O)c2cccc3cc(-c4cccc5[nH]nc(N)c45)ccc23)ccc1F	enzyme activity, inhibitor	–	0.1 µM	activity vs control	106%
Cc1cnc(NC2CCOCC2)nc1-n1cnc(C(=O)NC(CN)c2cc(F)cc(Cl)c2)c1 (stereo not shown)	enzyme activity, inhibitor, radiometric	–	1 µM	remaining activity	104%
CCN1CCN(Cc2ccc(NC(=O)c3ccc(C)c(/C=C/c4cnc5[nH]ccc5c4OC)c3)cc2C(F)(F)F)CC1	target engagement in cells, inhibitor, chemoproteomics	A-375	50 nM	inhibition	-10.4%
C[C@@H]1CCN(C(=O)CC#N)C[C@@H]1N(C)c1ncnc2[nH]ccc12	cell-free assay	–	0.5 µM	remaining signal	104%
CNc1cccc2cc(C(=O)Nc3ccc(C(=O)O)cc3)c(=O)[nH]c12	enzyme activity, inhibitor	–	10 µM	inhibition	1.6%
C[C@H](c1ccc(F)cc1)N(Cc1cccc(C(=O)O)c1)C(=O)c1cnc2ccccc2c1	cell-free assay, competition with immobilised ligand	–	1 µM	remaining binding	100%
COc1cc2nccc(Oc3ccc(NC(=S)NC(=O)c4ccccc4C)cc3)c2cc1OC	enzyme activity, inhibitor	–	0.5 µM	remaining activity	58.2%
COc1cc2ncnc(Nc3ccc(Oc4ccccc4)cc3C)c2cc1OC	enzyme activity, inhibitor	–	1 µM	inhibition	54%
COc1cc(Cl)c(C(=O)N[C@@H](CN[C@H]2CC[C@@H](N)CC2)Cc2ccc(C#N)cc2)cc1-c1ccc(CN[C@H](C)c2ccc(C)cc2)o1	enzyme activity, inhibitor	–	1 µM	remaining activity	96%
O=C(N1CCS(=O)(=O)CC1)N1C[C@H](c2ccc(OC(F)(F)F)cc2)C[C@H](c2nc(C3CC3)no2)C1	cell-free assay, competition with immobilised ligand	–	1 µM	remaining binding	100%
COc1cc2ncnc(Nc3ccc(F)c(Cl)c3)c2cc1OCCCN1CCOCC1	cell-free assay	–	0.5 µM	remaining signal	94.1%
CC(=O)N1CCC(c2ccc(C(=O)NC3=NCCN3)cc2C(F)(F)F)CC1	cell-free assay, competition with immobilised ligand	–	1 µM	remaining binding	93%
CCN(CC)CCNC(=O)c1c(C)[nH]c(/C=C2\C(=O)Nc3ccc(Cl)cc32)c1C	enzyme activity, inhibitor	–	0.5 µM	remaining activity	17.7%
Cc1ccc(Nc2nccc(N(C)c3ccc4c(C)n(C)nc4c3)n2)cc1S(N)(=O)=O	enzyme activity, inhibitor	–	10 µM	inhibition	71%
O=C1NC(c2ccccn2)Sc2ccccc21 (stereo not shown)	cell-free assay, competition with immobilised ligand	–	1 µM	remaining binding	84%

Compound	assay	test system	setting	endpoint	result
COc1cc2c(N3CCN(C(=O)Nc4ccc(OC(C)C)cc4)CC3)ncnc2cc1OCCCN1CCCCC1	cell-free assay	–	0.5 µM	remaining signal	104%
COc1ccc2c(c1)O[C@@H](c1ccc(OC)c(OC)c1)C[C@H]2NC(=O)C1(c2ccc3c(c2)OC(F)(F)O3)CC1	cell-free assay, competition with immobilised ligand	–	1 µM	remaining binding	100%
Cc1sc(C(=O)NC2COC2)cc1-n1cc(NC(=O)Nc2c(F)cccc2Cl)cn1	enzyme activity, inhibitor	–	10 µM	remaining activity	90%
COc1ccc(C(=O)Nc2sc3c(c2C(N)=O)CCCC3)cc1OC	enzyme activity, inhibitor	–	0.5 µM	remaining activity	89.8%
CNC(=O)c1cc(Oc2ccc(NC(=O)Nc3ccc(Cl)c(C(F)(F)F)c3)cc2)ccn1	enzyme activity, inhibitor	–	0.3 µM	inhibition	-8%
Cc1ccc(NC(=O)c2ccc(C)c(C(F)(F)F)c2)cc1C#Cc1nn(C2CCC(O)CC2)c2ncnc(N)c12 (stereo not shown)	cell-free assay	–	10 µM	remaining signal	67%
CCOCCn1cc(C(=O)Nc2ccc(-n3nc(-c4cccnc4)cc3C(F)(F)F)cn2)ccc1=O	cell-free assay, competition with immobilised ligand	–	1 µM	remaining binding	100%
CC(C)(C)c1nc(-c2cccc(NS(=O)(=O)c3c(F)cccc3F)c2F)c(-c2ccnc(N)n2)s1	enzyme activity, inhibitor, radiometric	–	1 µM	remaining activity	94%
COc1cccc(CNC(=O)c2nc3scc(COCc4ccc(C(=O)O)cc4)c3c(=O)[nH]2)c1	cell-free assay, competition with immobilised ligand	–	1 µM	remaining binding	100%
O=C1NC(=O)c2cc(Nc3ccc(F)cc3)c(Nc3ccc(F)cc3)cc21	cell-free assay	–	0.5 µM	remaining signal	96.4%
O=C(O)[C@@H]1[C@@H](Cn2nnc3ccccc3c2=O)CC[C@H]1C(=O)c1ccc(OCCC2CCOCC2)cc1	cell-free assay, competition with immobilised ligand	–	1 µM	remaining binding	87%
Nc1ncnc2occ(-c3ccc(NC(=O)Nc4cc(C(F)(F)F)ccc4F)cc3)c12	cell-free assay	–	20 µM	remaining signal	9%
CCN(CC)CCNC(=O)c1c(C)[nH]c(/C=C2\C(=O)Nc3ccc(F)cc32)c1C	enzyme activity, inhibitor	–	0.3 µM	inhibition	-42%
O=C(Nc1cnn(-c2csc(C(=O)NC3COC3)c2)c1)Nc1ccccc1Cl	enzyme activity, inhibitor	–	5 µM	remaining activity	101%
CCCOc1ccc(OC)c(F)c1C(=O)c1ccc(C(=O)N[C@@H]2CNC[C@H]2NC(=O)c2ccc3[nH]ncc3c2)cc1	enzyme activity, inhibitor	–	10 µM	remaining activity	105%
